Assay outcomes deposited in PubChem by The Scripps Research Institute Molecular Screening Center.
CHRM5 agonist = CHRM5 agonism in calcium assay. P08912. 360,000 compounds, 0.19% hits. CHO-K1 hM5 cells, Fluo-8 calcium fluorescence; 0% DMSO wells, 100% maximal acetylcholine response. AID 624037. activation, % at 3 µM;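 active means activation above the run's mean over test compounds plus 3 SD, cut at about 23% in these data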;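 further: signal is peak over basal fluorescence ratio across the kinetic read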
M5 PAM = positive allosteric modulators of human muscarinic M5 receptor; activation, % at 3 µM; CHO-K1 hM5, Fluo-8 calcium, ACh EC20 PAM; 0% = ACh EC20, 100% = ACh EC100; 360,000 compounds, 0.3% hits;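 active means activation above the run cutoff, the mean activation of all test compounds plus 3 SD, cut at about 18% in these data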
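system = human M5 receptor in CHO-K1 cells | reagent = EC20 acetylcholine as agonist stimulus | compound dosing = single-point, 3 µM nominal | incubation = Fluo-8 loading 80 min at 37 °C plus 30 min room temperature | detection = Fluo-8 calcium dye fluorescence, kinetic read | benchmarks = low control EC20 acetylcholine (0%), high control EC100 acetylcholine (100%)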
CHRM1 PAM = human CHRM1 positive allosteric modulation | P11229 | CHO-K1 hM1, Fluo-8 calcium fluorescence, ACh EC20; 0% = ACh EC20, 100% = maximal ACh | activation, % at 3 µM | 360,000 compounds, 0.088% hits | AID 588819; in the data active means activation above about 19%, passing the limit was not always enough
Target sequence (P11229 whole entry, looked up): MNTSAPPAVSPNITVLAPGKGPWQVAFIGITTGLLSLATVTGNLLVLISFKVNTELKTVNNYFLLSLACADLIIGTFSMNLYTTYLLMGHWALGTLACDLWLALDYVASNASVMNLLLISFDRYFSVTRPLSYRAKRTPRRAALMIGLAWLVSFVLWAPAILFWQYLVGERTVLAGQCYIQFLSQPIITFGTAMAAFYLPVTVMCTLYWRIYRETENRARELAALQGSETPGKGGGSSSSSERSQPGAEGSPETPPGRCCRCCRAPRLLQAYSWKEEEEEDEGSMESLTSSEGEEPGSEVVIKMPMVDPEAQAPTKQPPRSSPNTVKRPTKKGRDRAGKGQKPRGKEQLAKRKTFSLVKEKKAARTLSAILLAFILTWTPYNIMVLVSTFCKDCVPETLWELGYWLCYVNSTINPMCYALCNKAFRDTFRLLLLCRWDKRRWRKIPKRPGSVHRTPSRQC
CHRM1 agonist = agonists of human M1 muscarinic receptor | P11229 | CHO-K1 hM1, Fluo-8 calcium fluorescence, agonist mode; 0% DMSO, 100% acetylcholine EC100 | activation, % at 3 µM | 360,000 compounds, 0.33% hits | AID 588814;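 active means activation above the run's mean compound activation plus 3 SD, cut at about 16% in these data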;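 further: peak over basal fluorescence ratio within a 140 s kinetic read after compound addition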
CHRM1 antagonist = human CHRM1 antagonism; P11229; CHO-K1 hM1, Fluo-8 calcium fluorescence, ACh EC80 antagonist; 360,000 compounds, 1.3% hits; inhibition, % at 3 µM;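 active means percent inhibition above its own plate's cutoff, namely the mean of that plate's compound wells plus 3 SD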;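 further: peak over basal fluorescence ratio during 140 s after agonist addition; 0% = ACh EC80 plus DMSO and 100% = DMSO alone without agonist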
M5 antag = CHRM5 antagonism in calcium assay. inhibition, % at 3 µM. AID 624040. CHO-hM5 cells, Fluo-8 calcium fluorescence, ACh EC80. 360,000 compounds, 0.59% hits;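 active means inhibition above a per-plate cutoff, the mean of that plate's test compounds plus 3 SD, cut at about 27% in these data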;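 further: 0% = acetylcholine EC80 with DMSO and 100% = DMSO without agonist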
The depositor's hits bear a star; · = no result shown. Sampled rows, rich in hits. Any-hit rate of the full collection: about 2%.

SMILES	CHRM5 agonist	M5 PAM	CHRM1 PAM	CHRM1 agonist	CHRM1 antagonist	M5 antag
O=C1CC(N2CCN(Cc3ccc4c(c3)OCO4)CC2)C(=O)N1c1ccccc1 (centres undefined)	-7	0	-5	-7	4	11
CC(=O)c1ccc(NC(=S)NC(C)c2ccc(Cl)cc2Cl)cc1 (centres undefined)	14	-15	-1	3	16	29*
Cc1cccc(C)c1NC(=O)C1(C)CN(S(C)(=O)=O)CC(=O)N1CC(F)(F)F (centres undefined)	0	-3	·	·	·	4
CCOC(=O)[C@]12CCC=C1N(Cc1ccc(Cl)cc1Cl)C(=O)[C@H](CC(=O)NCc1ccc(C)o1)C2	-4	3	·	·	·	-8
CN(C)Cc1csc(NC(=O)Nc2ccccc2-c2ccccc2)n1	-2	-11	-20	-8	28*	4
COC(=O)c1cc(=O)nc(NN=Cc2ccco2)s1	3	0	8	-2	-11	-4
CN(CCN(C)C(C)(C)C)C(=O)C(c1ccccc1)c1ccccc1	-20	-35	-27	-6	97*	31*
O=C(NCCc1ccccc1)Nc1nnc([C@@H]2C[C@H](O)[C@@H](CO)O2)s1	1	-3	3	-3	-11	1
CCCOc1ccc(NC(=O)c2c(-c3ccccc3)noc2C)cc1	-1	3	10	-2	-12	3
Cc1ccccc1C(=O)Nc1ccc(-c2nc3ccc(C(=O)c4ccccc4)cc3[nH]2)cc1	-4	-23	-9	-3	28*	24
CCOc1ccccc1NC(=O)CCSc1nc2n[nH]c(C)c2c(=N)n1-c1ccccc1Cl	-2	-11	-13	-3	34*	8
CCc1nc2ccc(C(=O)NCCCN3CCCC3=O)cn2c1N(CC)CCOC	0	3	5	-7	-10	19
CCNC(=O)C1(C)CCCN1Cc1c(F)cccc1F (centres undefined)	1	1	12	0	-19	-9
CC(C)N(CC#CCC(O)(c1ccccc1)C1CCCC1)CCO (centres undefined)	-9	-19	-30	-12	86*	47*
NC(=O)c1ccccc1N/C=C/C(=O)c1ccc(Cl)cc1Cl	-4	47*	5	-1	-14	-10
COCCNC(=O)Nc1ccc2c(c1)N(C)C(=O)CS2	2	1	9	-5	-5	-5
Cc1scc2c1N(C(=O)CN1CCN(C)CC1)c1ccccc1NC2=O	-1	-18	-26	-6	98*	99*
COC(=O)[C@@]12C[C@@H](CC(=O)NCC34CC5CC(CC(C5)C3)C4)C(=O)N(CCc3ccc(OC)c(OC)c3)C1=CCC(C)(C)C2	0	-5	·	·	·	5
CCC(=O)N1CCc2cc(Br)cc(S(=O)(=O)NCC3CCCO3)c21 (centres undefined)	0	-8	1	-2	0	4
O=C(Nc1ccc(Cl)cc1)Nc1ccccc1C(=O)NCc1ccco1	0	-10	0	-7	-2	16
CCOc1ccc(C(=O)Nc2cc(-c3nc4ccccc4[nH]3)ccc2Cl)cc1[N+](=O)[O-]	3	-15	-13	1	37*	38*
Cc1csc(N=Nc2ccc(N(C)C)cc2)[n+]1[O-]	0	-4	-8	-2	6	1
CCCCN(C=O)c1c(CC)nc2c(OCc3cccc(Cl)c3)cccn12	-2	-9	8	-2	-7	7
COCCNc1nc(Nc2ccc(C)cc2C)c2sccc2n1	1	-6	7	2	-14	8
COC(=O)c1ccc(COC(=O)CCS(=O)(=O)c2ccc(C)cc2)cc1	-2	-1	5	-5	-2	2
SMILES	CHRM5 agonist	M5 PAM	CHRM1 PAM	CHRM1 agonist	CHRM1 antagonist	M5 antag
Cc1cccc(C)c1NC(=O)C(C)n1c(-c2ccc(=O)[nH]c2)nc2ccccc21 (centres undefined)	1	-1	·	·	·	-2
COCCN1C(=O)CSCC1(C)C(=O)NCc1ccccc1 (centres undefined)	2	10	·	·	·	-14
OC(COc1ccc(Cl)cc1)CN1CCN(c2ccccn2)CC1 (centres undefined)	-11	10	2	-6	-2	-4
COc1ccc(NC(=O)c2sc(=O)n(Cc3ccc(F)c(Cl)c3)c2C)cc1OC	4	-4	8	1	-16	2
COc1ccccc1N(CC(=O)Nc1ccc2c(c1)OCO2)S(=O)(=O)c1ccccc1	2	-10	-5	-3	12	9
COc1ccc(NC(=O)CSc2nnc(-c3ccoc3C)n2CC2CCCO2)cc1 (centres undefined)	-4	-13	1	0	27*	13
C=C1[C@@H](O)[C@H](Cc2ccccc2)N(Cc2ccccc2Br)S1(=O)=O	-3	1	4	-7	-2	6
O=C(COc1ccccc1C(=O)O)Nc1nc2ccc([N+](=O)[O-])cc2s1	8	-22	-10	4	26*	20
O=C(NC(NNc1ccc([N+](=O)[O-])cc1)(C(F)(F)F)C(F)(F)F)c1ccc(Cl)cc1	0	-38	-13	2	34*	27*
COc1ccc(-c2ccc(C(=O)NC3CCCCC3)c3occc23)c(C)c1	-1	-6	0	-4	-5	-1
Cc1cc(SCCC(=O)O)nc2c(C)cccc12	-11	33*	3	-2	1	-3
COc1ccc(N2CCN(C(=O)COC(=O)c3nc(Cl)ccc3Cl)CC2)cc1	0	-3	0	-1	-3	5
CCOC(=O)C1CCCN(C(=O)CCc2nnc(-c3ccc(C(C)=O)s3)o2)C1 (centres undefined)	5	-7	-11	29*	9	4
Cc1cccc2cc3c(N)c(C(=O)N4CCc5ccccc54)sc3nc12	17	-6	-11	11	30*	22
Cc1ccc(C(=O)NCCN2C3=NC[C@H](C)N3C[C@H]2Cc2ccc(O)cc2)cc1Br	-12	4	-20	-9	17	0
Cc1ccc(C)c(S(=O)(=O)N2CCCC2CNC(=O)C(=O)NCCc2ccccc2)c1 (centres undefined)	2	-30	-12	0	31*	17
CCC(=O)OCOc1ccc(/C=C2/CCC(CN(C)C)C2=O)cc1 (centres undefined)	5	-20	-7	-1	3	7
